According to article PMC3159713 (Bioorganic & medicinal chemistry letters, 2011):

Columns and labels:
[1] = biological target: Norwalk virus 3C protease (Norovirus, UniProt Q83883); assay: Recombinant NV protease fluorogenic; type: biochemical; conditions: for IC50 column: designated inactive (percent inhibition < 25): incubated with the enzyme for 30 minutes at an [I]/[S] ratio of 25
[2] = system: Norwalk norovirus (NV replicon-harboring HG23 cells); assay: Cell-based NV replicon system; design: species or system Norwalk virus; conditions: NV genome levels at 24 hr post-treatment
Summary of the method: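 Norwalk virus replicon-harbouring HG23 cells, 1 day old and 80-90% confluent, were treated with the test compound from 0 (mock-DMSO) to 320 μM. NV genome was measured by qRT-PCR. ED50 was determined from NV genome levels at 24 hr post-treatment.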

[3] = system: HG23 cells; assay: Cell cytotoxicity assay kit in HG23 cells; type: cell-based; conditions: 48 hr of treatment
[4] = system: murine norovirus (MNV); assay: Murine norovirus replication in RAW267.4 cells; type: cell-based, murine norovirus-1 (MNV-1); conditions: MNV-1 at MOI of 2, TCID50 assay

Chain of Norwalk virus 3C protease (Q83883 1101-1281): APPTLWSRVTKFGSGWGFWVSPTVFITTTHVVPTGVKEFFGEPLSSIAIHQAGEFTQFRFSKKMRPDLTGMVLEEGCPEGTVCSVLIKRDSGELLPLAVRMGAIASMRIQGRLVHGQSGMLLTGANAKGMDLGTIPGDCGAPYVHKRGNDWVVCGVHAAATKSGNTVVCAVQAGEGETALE

| IC50 column: designated inactive (percent inhibition < 25) [1] | Inhibition of Norwalk virus 3C protease (in words) [1] | SMILES | ED50 (effective dose that inhibits 50% of norovirus replication) [2] [µM] | TD50 (median toxic dose) [3] [µM] | ED50, replication of murine norovirus (MNV) [4] [µM] |
| --- | --- | --- | --- | --- | --- |
| Inactive ^a | – | O=C[C@H](CC1CCNC1=O)NC(=O)[C@H](Cc1ccccc1)NC(=O)N1CCOCC1 (some centres unmarked) [Compound 2] | – | – | – |
| – | – | CC(C)C[C@H](NC(=O)CNC(=O)OCc1ccccc1)C(=O)N[C@H](C=O)CC1CCNC1=O (some centres unmarked) [Compound 5] | 7.8 | > 320 | 20.3 |
| Inactive ^a | – | CC(C)C[C@H](NC(=O)CNC(=O)OCc1ccccc1)C(=O)N[C@H](CO)CC1CCNC1=O (some centres unmarked) [Compound 6] | – | – | – |
| – | sub-micromolar inhibitor | CCCC[C@H](NC(=O)CNC(=O)OCc1ccccc1)C(=O)N[C@H](C=O)CC1CCNC1=O (some centres unmarked) [Compound 7] | – | – | – |
| Inactive ^a | – | CCCC[C@H](NC(=O)CNC(=O)OCc1ccccc1)C(=O)N[C@H](CO)CC1CCNC1=O (some centres unmarked) [Compound 8] | – | – | – |
| Inactive ^a | devoid of inhibitory activity | CC(C)C[C@H](NC(=O)OCc1ccccc1)C(=O)N[C@@H](CC1CCNC1=O)C(=O)C(=O)NC(C)C (some centres unmarked) [Compound 10] | – | – | – |

| SMILES | IC50 column: designated inactive (percent inhibition < 25) [1] | Inhibition of Norwalk virus 3C protease (in words) [1] | ED50 (effective dose that inhibits 50% of norovirus replication) [2] [µM] | TD50 (median toxic dose) [3] [µM] | ED50, replication of murine norovirus (MNV) [4] [µM] |
| --- | --- | --- | --- | --- | --- |
| CC(C)C[C@H](NC(=O)OCc1ccccc1)C(=O)N[C@H](CO)CC1CCNC1=O (some centres unmarked) [Compound 3] | Inactive ^a | – | – | – | – |
| CC(C)C[C@H](NC(=O)OCc1ccccc1)C(=O)N[C@H](C=O)CC1CCNC1=O (some centres unmarked) [Compound 4] | – | dose-dependent inhibition | 2.1 | > 320 | 5.5 |
